Measurements published in ChEMBL document CHEMBL3286133, “Synthesis, biological evaluation and molecular docking studies of trans-indole-3-acrylamide derivatives, a new class of tubulin polymerization inhibitors” (Bioorg Med Chem, 2014).
The source made the active and inactive calls. No cut-off for these calls is given here.

How the values were obtained:
Tubulin = Tubulin (Bos taurus, UniProt Q6B856+Q862L2+Q862F3); assay: Inhibition of bovine brain tubulin polymerization after 20 mins by spectrophotometry
HeLa [1] = assay: Antiproliferative activity against human HeLa cells after 48 hrs by MTT assay; type: functional, cell-based
MCF7 = assay: Antiproliferative activity against human MCF7 cells after 48 hrs by MTT assay; type: functional, cell-based; conditions: MCF7, 48 h
How it was run: (§1)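 MTT viability assay. HL-60 and Raji were grown in RPMI-1640 and MCF7/MDA-MB-231 in DMEM, all with 10% FBS, at 37 °C under 5% CO₂. Cells were seeded at 10,000/well, held overnight in 1% FBS medium, then exposed 48 h to 0.1–125 µM. Solvent control was 0.1% DMSO. MTT was 0.5 mg/mL for 4 h, formazan was dissolved in DMSO, and absorbance read at 570 nm. Quadruplicates; IC50 taken from concentration–response curves.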

Tubulin (Bos taurus) [2] = molecular target: T1, Tubulin (Bos taurus) (UniProt Q6B856+Q862L2+Q862F3); assay: Displacement of [3H]colchicine from bovine brain tubulin at 50 uM after 10 mins by liquid scintillation counting
How it was run: (§2)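 [³H]colchicine binding in 0.1 mL. Bovine brain tubulin 1.0 µM, [³H]colchicine 5.0 µM, 1.0 M glutamate, 5% DMSO, inhibitor at 5 or 50 µM; 10 min at 37 °C. Reactions were stopped with ice-cold water and filtered through two stacked DEAE-cellulose filters, which were washed with cold water. Bound label was counted by liquid scintillation.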

Raji = assay: Antiproliferative activity against human Raji cells after 48 hrs by MTT assay; type: functional, cell-based
How it was run: as §1

HL-60 [3] = assay: Antiproliferative activity against human HL60 cells after 48 hrs by MTT assay; type: functional, cell-based; conditions: HL-60, 48 h
How it was run: as §1

MDA-MB-231 = assay: Antiproliferative activity against human MDA-MB-231 cells after 48 hrs by MTT assay; type: functional, cell-based; conditions: MDA-MB-231, 48 h
How it was run: as §1

HL-60 [4] = assay: Cell cycle arrest in human HL60 cells assessed as increase in accumulation at G2/M phase for 24 hrs by flow cytometry; type: functional, cell-based
How it was run: (§3)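 DNA-content flow cytometry. 5×10⁵ HeLa or HL-60 cells were treated 24 h at a range of concentrations. Cells were fixed in ice-cold 70% ethanol, lysed in buffer with RNase A and 0.1% Triton X-100, and stained with PI. Phase distribution was taken from DNA histograms. Means of three independent experiments.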

HL-60 [5] = assay: Induction of apoptosis in human HL60 cells assessed as increase in number of late apoptotic cells for 24 and 48 hrs by annexin-V/propidium-iodide staining based flow cytometry; type: functional, cell-based
How it was run: (§4)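 Annexin-V-FITC/PI double staining with flow cytometry on HL-60 and HeLa cells after 24 or 48 h of treatment. Excitation 488 nm; emission 525 nm (FITC) and 585 nm (PI). Early apoptotic cells scored as annexin-V+/PI−, late apoptotic as annexin-V+/PI+. Means of three independent experiments.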

HeLa [6] = assay: Induction of apoptosis in human HeLa cells assessed as increase in number of late apoptotic cells at 1 and 10 uM hrs by annexin-V/propidium-iodide staining based flow cytometry; type: functional, cell-based; conditions: TDE = time-dependent effect
How it was run: as §4

HL-60 [7] = assay: Cell cycle arrest in human HL60 cells assessed as increase in accumulation at G2/M phase at 10 uM for 24 hrs by flow cytometry; type: functional; conditions: in the assay text read “at 15 to 30 uM” for “at 10 uM”
How it was run: as §3

HeLa [8] = assay: Induction of apoptosis in human HeLa cells assessed as increase in number of late apoptotic cells for 24 and 48 hrs by annexin-V/propidium-iodide staining based flow cytometry; type: functional, cell-based
How it was run: as §4

HL-60 [9] = assay: Cell cycle arrest in human HL60 cells assessed as decrease in accumulation at G1 phase at 0 to 30 uM for 24 hrs by flow cytometry; type: functional, cell-based
How it was run: as §3

HL-60 [10] = assay: Induction of apoptosis in human HL60 cells assessed as increase in number of early apoptotic cells at 1 and 10 uM by annexin-V/propidium-iodide staining based flow cytometry; type: functional, cell-based; conditions: TDE = time-dependent effect
How it was run: as §4

HeLa [11] = assay: Cell cycle arrest in human HeLa cells assessed as increase in accumulation at G2/M phase at 10 uM for 24 hrs by flow cytometry; type: functional; conditions: in the assay text read “at 15 to 30 uM” for “at 10 uM”
How it was run: as §3

HL-60 [12] = assay: Induction of apoptosis in human HL60 cells assessed as increase in number of late apoptotic cells at 1 and 10 uM by annexin-V/propidium-iodide staining based flow cytometry; type: functional, cell-based; conditions: TDE = time-dependent effect
How it was run: as §4

HeLa [13] = assay: Induction of apoptosis in human HeLa cells assessed as increase in number of early apoptotic cells at 1 and 10 uM hrs by annexin-V/propidium-iodide staining based flow cytometry; type: functional, cell-based; conditions: TDE = time-dependent effect
How it was run: as §4

HL-60 [14] = assay: Cell cycle arrest in human HL60 cells assessed as decrease in accumulation at S phase at 0 to 30 uM for 24 hrs by flow cytometry; type: functional, cell-based
How it was run: as §3

HL-60 [15] = assay: Induction of apoptosis in human HL60 cells assessed as increase in cleaved caspase-3 level at 1 to 10 uM after 24 to 48 hrs by western blot analysis; type: functional, cell-based
How it was run: (§5)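 Western blot on HL-60 cells exposed for the indicated times. Lysates were cleared at 15000 × g, 4 °C; 20 µg protein was run on 7.5–15% SDS-PAGE and transferred to PVDF. Blocking in 5% BSA for 2 h, then caspase-3 and PARP antibodies overnight at 4 °C and peroxidase secondary for 60 min. ECL detection; β-actin reprobe as loading control.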

HeLa [16] = assay: Cell cycle arrest in human HeLa cells assessed as decrease in accumulation at S phase at 0 to 30 uM for 24 hrs by flow cytometry; type: functional, cell-based
How it was run: as §3

Tubulin (Bos taurus) [17] = molecular target: T1, Tubulin (Bos taurus); assay: Displacement of [3H]colchicine from bovine brain tubulin at 5 uM after 10 mins by liquid scintillation counting
How it was run: as §2

HeLa [18] = assay: Induction of apoptosis in human HeLa cells assessed as increase in number of early apoptotic cells for 24 and 48 hrs by annexin-V/propidium-iodide staining based flow cytometry; type: functional, cell-based
How it was run: as §4

HL-60 [19] = assay: Induction of apoptosis in human HL60 cells assessed as increase in cleaved PARP level at 1 to 10 uM after 24 to 48 hrs by western blot analysis; type: functional, cell-based
How it was run: as §5

HeLa [20] = assay: Cell cycle arrest in human HeLa cells assessed as increase in accumulation at G2/M phase for 24 hrs by flow cytometry; type: functional, cell-based
How it was run: as §3

HL-60 [21] = assay: Induction of apoptosis in human HL60 cells assessed as increase in number of early apoptotic cells for 24 and 48 hrs by annexin-V/propidium-iodide staining based flow cytometry; type: functional, cell-based
How it was run: as §4

HeLa [22] = assay: Cell cycle arrest in human HeLa cells assessed as decrease in accumulation at G1 phase at 0 to 30 uM for 24 hrs by flow cytometry; type: functional, cell-based
How it was run: as §3

SMILES	IC50 (Tubulin) [µM]	IC50 (HeLa [1]) [µM]	IC50 (MCF7) [µM]	inhibition (Tubulin (Bos taurus) [2]) [%]	IC50 (Raji) [µM]	IC50 (HL-60 [3]) [µM]	IC50 (MDA-MB-231) [µM]	also measured
COc1cc(OC)c(NC(=O)/C=C/c2c[nH]c3ccccc23)c(OC)c1	> 40	> 100	> 100	11	> 100	> 100	> 100	
COc1ccc(NC(=O)/C=C/c2c[nH]c3ccccc23)cc1OC	> 40	31.4	> 100	11	10.3	6.2	> 100	
COc1ccc(CNC(=O)/C=C/c2c[nH]c3ccccc23)c(OC)c1	> 40	> 100	> 100		> 100	> 100	> 100	
COc1ccc(CNC(=O)/C=C/c2c[nH]c3ccccc23)cc1OC	> 40	> 100	> 100	13	> 100	> 100	> 100	
COc1ccc(OC)c(NC(=O)/C=C/c2c[nH]c3ccccc23)c1	> 40	> 100	> 100	15	22.9	10.1	> 100	
COc1cccc(CNC(=O)/C=C/c2c[nH]c3ccccc23)c1OC	> 40	36.5	> 100	12	> 100	> 100	> 100	
COc1ccc(OC)c(CNC(=O)/C=C/c2c[nH]c3ccccc23)c1	> 40	> 100	> 100	23	> 100	> 100	> 100	
COc1ccc(NC(=O)/C=C/c2c[nH]c3ccccc23)c(OC)c1	> 40	> 100	> 100	13	22.6	17.8	> 100	
COc1cc(NC(=O)/C=C/c2c[nH]c3ccccc23)cc(OC)c1OC	17	23.7	36.3	50	9.5	5.1	> 100	Activity (HL-60 [4]): Dose-dependent effect; Activity (HL-60 [5]): Dose-dependent effect; Activity (HeLa [6]): tde; Activity (HL-60 [7]): 60%; Activity (HeLa [8]): Dose-dependent effect; Activity (HL-60 [9]): Active; Activity (HL-60 [10]): tde; Activity (HeLa [11]): > 80%; Activity (HL-60 [12]): tde; Activity (HeLa [13]): tde; Activity (HL-60 [14]): Active; Activity (HL-60 [15]): Active; Activity (HeLa [16]): Active; inhibition (Tubulin (Bos taurus) [17]): 11%; Activity (HeLa [18]): Dose-dependent effect; Activity (HL-60 [19]): Active; Activity (HeLa [20]): Dose-dependent effect; Activity (HL-60 [21]): Dose-dependent effect; Activity (HeLa [22]): Active
COc1cc(CNC(=O)/C=C/c2c[nH]c3ccccc23)ccc1O	> 40	> 100	> 100	14	33.1	> 100	> 100	
COc1cc(NC(=O)/C=C/c2c[nH]c3ccccc23)cc(OC)c1	> 40	> 100	> 100	26	9.3	7.1	> 100	
